Measurements collected from several papers.
Compare with care: the assays were run in different laboratories.
MMP7: Matrilysin (MMP7, Homo sapiens, UniProt P09237)

N=C(N)c1ccc2cc(OC(=O)c3ccc(N=C(N)N)cc3)ccc2c1
inhibition (MMP7; enzyme activity; inhibitor; 10 µM): 5%

Cc1nn(C)cc1-c1nc2c(N3CCN(Cc4ccc(Cl)cc4)CC3)c(Cl)cnc2[nH]1
remaining binding (Serine/threonine-protein kinase 32A (STK32A, Homo sapiens, UniProt Q8WU08); binding; competition with immobilised ligand; 1 µM): 100%

COc1ncccc1-c1cnn2ccc(N3CCN(C(=O)OC(C)C)CC3)nc12
remaining binding (Phosphatidylinositol 4-phosphate 5-kinase type-1 gamma (PIP5K1C, Homo sapiens, UniProt O60331); binding; competition with immobilised ligand; 1 µM): 53%

O=c1ccc2ccc3occc3c2o1
activity vs control (Aldehyde dehydrogenase 1A1 (ALDH1A1, Homo sapiens, UniProt P00352); enzyme activity; inhibitor; absorbance; 10 µM): 61%

C#Cc1n[nH]c2c(-c3cn([C@@H](C)c4ccccn4)c(=O)[nH]c3=O)cc(F)cc12
inhibition (Tyrosine-protein kinase receptor UFO (AXL, Homo sapiens, UniProt P30530); enzyme activity; inhibitor; 0.1 µM): 13.4%

Cc1cc(=O)oc2cc(NC(=O)[C@H](CCCNC(=N)N)NC(=O)[C@H](CCCNC(=N)N)NC(=O)[C@@H](NC(=O)[C@H](CCCNC(=N)N)NC(=O)OC(C)(C)C)C(C)C)ccc12
Km (Furin (FURIN, Homo sapiens, UniProt P09958); enzyme activity; substrate; fluorescence): 44.6 µM

CCOC(=O)c1ccc(OC(=O)CCCCCNC(=N)N)cc1
inhibition (MMP7; enzyme activity; inhibitor; 10 µM): 3%

Nc1ncc(-c2nc(N3CCOCC3)nc(N3CCOCC3)n2)c(C(F)F)n1
remaining binding (Serine/threonine-protein kinase 17B (STK17B, Homo sapiens, UniProt O94768); binding; competition with immobilised ligand; 10 µM): 85%
